Type in all cases: functional, cell-based
For experiment [1], the target named is P2Y purinoceptor 1 (Rattus norvegicus, UniProt P49651). Put plainly: Activity against rat P2Y1-GFP transfected in HEK293 cells by intracellular calcium increase. The method in brief:
(§1)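 HEK 293 cells stably expressing rat P2Y1-GFP or P2Y2-GFP (C-terminal GFP), transfected with DOTAP and selected with 1 mg/mL G418. Grown in DMEM/Ham's F12 with 10% FCS on PLL coverslips and measured after 3 days. Loaded with 2 µM Fura-2/AM for 30 min, then superfused with NaHBS at 37 °C with agonist for 1 min. Single-cell 340/380 nm ratio; mean ± SD, ≥50 cells.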
For orientation: Calcium flux is commonly read through the fluorescence of an indicator in the cells.

Another experiment concerns the target P2Y purinoceptor 2 (Rattus norvegicus, UniProt P41232). Briefly: Activity against rat P2Y2-GFP transfected in HEK293 cells by intracellular calcium increase. The method in brief:
as §1

Experiment [2] has as its target P2Y purinoceptor 1 (Homo sapiens, UniProt P47900). Put plainly: Activity against human P2Y1-GFP expressed in 1321N1 cells by intracellular calcium increase. The essentials: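 hP2Y1-GFP (C-terminal tag) stably transfected into 1321N1 cells, which lack endogenous P2Y receptors; selected with 1 mg/mL G418. Cells grown in DMEM with 5% FCS under 10% CO2 at 37 °C on PLL-coated coverslips. Loaded with 2 µM Fura-2/AM for 30 min in NaHBS pH 7.4, then superfused at 37 °C with agonist for 1 min. Read-out is single-cell 340/380 nm fluorescence ratio; mean ± SD from ≥50 cells.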

We go through eight compounds from ChEMBL document CHEMBL1138990, “Diadenosine and diuridine poly(borano)phosphate analogues: synthesis, chemical and enzymatic stability, and activity at P2Y1 and P2Y2 receptors” (J Med Chem, 2006).

Molecules are shown by their SMILES.

Usually EC50 stands for the concentration that produces a half-maximal response.

Chain of P2Y purinoceptor 2 (P41232 whole entry): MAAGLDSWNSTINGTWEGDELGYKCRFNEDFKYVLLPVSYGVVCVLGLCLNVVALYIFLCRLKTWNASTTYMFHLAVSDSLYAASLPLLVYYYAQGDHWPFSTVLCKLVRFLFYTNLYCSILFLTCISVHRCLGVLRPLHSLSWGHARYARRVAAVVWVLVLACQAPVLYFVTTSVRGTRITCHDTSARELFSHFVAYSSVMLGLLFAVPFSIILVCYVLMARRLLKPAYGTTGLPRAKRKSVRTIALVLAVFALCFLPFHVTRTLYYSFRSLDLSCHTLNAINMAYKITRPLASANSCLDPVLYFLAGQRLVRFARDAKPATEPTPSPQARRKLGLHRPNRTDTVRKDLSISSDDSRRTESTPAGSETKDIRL
Chain of P2Y purinoceptor 1 (Rattus norvegicus, UniProt P49651) (P49651 whole entry, the tested form may be a part): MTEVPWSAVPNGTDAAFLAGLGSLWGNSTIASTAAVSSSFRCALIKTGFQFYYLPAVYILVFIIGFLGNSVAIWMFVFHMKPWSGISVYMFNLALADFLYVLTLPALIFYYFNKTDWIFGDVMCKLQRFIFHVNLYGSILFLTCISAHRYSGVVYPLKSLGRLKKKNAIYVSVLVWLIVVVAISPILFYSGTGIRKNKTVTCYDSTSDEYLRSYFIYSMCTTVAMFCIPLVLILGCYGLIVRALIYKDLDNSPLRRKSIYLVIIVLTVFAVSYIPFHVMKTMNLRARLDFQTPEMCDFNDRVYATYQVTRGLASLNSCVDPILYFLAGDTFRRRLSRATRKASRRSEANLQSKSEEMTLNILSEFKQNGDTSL
Chain of P2Y purinoceptor 1 (Homo sapiens, UniProt P47900) (P47900 whole entry, the tested form may be a part): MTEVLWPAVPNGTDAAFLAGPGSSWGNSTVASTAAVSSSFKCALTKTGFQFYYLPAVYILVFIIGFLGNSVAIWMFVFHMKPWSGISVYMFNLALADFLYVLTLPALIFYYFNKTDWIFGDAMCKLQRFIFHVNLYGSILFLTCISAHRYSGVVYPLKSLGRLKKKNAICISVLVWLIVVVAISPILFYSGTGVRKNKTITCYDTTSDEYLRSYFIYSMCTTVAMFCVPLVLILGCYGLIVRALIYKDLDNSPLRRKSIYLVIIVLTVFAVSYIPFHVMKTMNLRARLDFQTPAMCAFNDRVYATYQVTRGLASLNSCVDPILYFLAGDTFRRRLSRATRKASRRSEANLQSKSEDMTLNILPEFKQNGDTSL

Consider `Nc1ncnc2c1ncn2[C@@H]1O[C@H](COP(=O)(O)OP(=O)(O)OP(=O)(O)OP(=O)(O)OP(=O)(O)OC[C@H]2O[C@@H](n3cnc4c(N)ncnc43)[C@H](O)[C@@H]2O)[C@@H](O)[C@H]1O`, for which, at P2Y purinoceptor 1 [1], the concentration giving a half-maximal response (EC50) was no less than 5000 nM. As for `BP(=O)(OP(=O)(O)OP(=O)(O)OC[C@H]1O[C@@H](n2ccc(=O)[nH]c2=O)[C@H](O)[C@@H]1O)OP(=O)(O)OP(=O)(O)OC[C@H]1O[C@@H](n2ccc(=O)[nH]c2=O)[C@H](O)[C@@H]1O.CCCCN(CCCC)CCCC.CCCCN(CCCC)CCCC.CCCCN(CCCC)CCCC.CCCCN(CCCC)CCCC.CCCCN(CCCC)CCCC`, the values for the EC50 on P2Y purinoceptor 2 (read-out: EC50) and on P2Y purinoceptor 1 [2] were greater than 7000 nM and 800 nM, respectively. For the compound `CSc1nc(N)c2ncn([C@@H]3O[C@H](COP(=O)(O)OP(=O)(O)O)[C@@H](O)[C@H]3O)c2n1`, at P2Y purinoceptor 1 [1], the EC50 came out at 100 nM. `Nc1ncnc2c1ncn2[C@@H]1O[C@H](COP(=O)(O)OP(=O)(O)OP(=O)(O)OC[C@H]2O[C@@H](n3cnc4c(N)ncnc43)[C@H](O)[C@@H]2O)[C@@H](O)[C@H]1O`: the EC50 on P2Y purinoceptor 1 [1] worked out at 60 nM. In the case of `BP(=O)(OP(=O)(O)OC[C@H]1O[C@@H](n2cnc3c(N)ncnc32)[C@H](O)[C@@H]1O)OP(=O)(O)OC[C@H]1O[C@@H](n2cnc3c(N)ncnc32)[C@H](O)[C@@H]1O.CCCCN(CCCC)CCCC.CCCCN(CCCC)CCCC.CCCCN(CCCC)CCCC`, the EC50 at P2Y purinoceptor 1 [1] was 900 nM. Take `BP(=O)(OP(=O)(O)OP(=O)(O)OC[C@H]1O[C@@H](n2cnc3c(N)ncnc32)[C@H](O)[C@@H]1O)OP(=O)(O)OP(=O)(O)OC[C@H]1O[C@@H](n2cnc3c(N)ncnc32)[C@H](O)[C@@H]1O.CCCCN(CCCC)CCCC.CCCCN(CCCC)CCCC.CCCCN(CCCC)CCCC.CCCCN(CCCC)CCCC.CCCCN(CCCC)CCCC`: the EC50 at P2Y purinoceptor 1 [1] is 63 nM.

As for `BP(=O)(OP(=O)(O)OC[C@H]1O[C@@H](n2ccc(=O)[nH]c2=O)[C@H](O)[C@@H]1O)OP(=O)(O)OC[C@H]1O[C@@H](n2ccc(=O)[nH]c2=O)[C@H](O)[C@@H]1O.CCCCN(CCCC)CCCC.CCCCN(CCCC)CCCC.CCCCN(CCCC)CCCC`, the EC50 result at P2Y purinoceptor 2 (hek293) was “Not Active”; on P2Y purinoceptor 1 [2], 800 nM. With `O=c1ccn([C@@H]2O[C@H](COP(=O)(O)OP(=O)(O)OP(=O)(O)O)[C@@H](O)[C@H]2O)c(=O)[nH]1` [URIDINE TRIPHOSPHATE], the EC50 at P2Y purinoceptor 2 (read-out: EC50) came out at 130 nM.
